Peptide text beside a SMILES is read from it. * marks the point of attachment. Hydrocinnamoyl = O=C(CCc1ccccc1)*; Palmitoyl = CCCCCCCCCCCCCCCC(=O)*; Undecanoyl = CCCCCCCCCCC(=O)*; Nicotinoyl = O=C(c1cccnc1)*; Cbz = O=C(OCc1ccccc1)*; NHBn = c1ccc(CN*)cc1; NHPh = c1ccc(N*)cc1
Organism: Rattus norvegicus
Test: Inhibition of rat recombinant Rab geranylgeranyltransferase at 100 uM in presence of canine Rab7 and rat REP1 NBD-FPP based continuous fluorimetric assay
Procedure, shortened: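 Continuous fluorometric assay in 96/384-well format: 3 μM Rab7, 3 μM REP1, 9 μM NBD-FPP and 400 nM RabGGTase, with or without inhibitor. […] IC50 was calculated from three independent measurements.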

inhibition [%]	Compound
87	NC(=O)CC[C@H](NC(=O)[C@H](Cc1ccccc1)NC(=O)[C@H](CO)NC(=O)CCc1ccccc1)C(=O)NCc1ccccc1 (Hydrocinnamoyl-Ser-Phe-Gln-NHBn)
83	CCCCCCCCCCC(=O)N[C@@H](Cc1ccc(O)cc1)C(=O)N[C@@H](Cc1c[nH]cn1)C(=O)N[C@@H](Cc1ccc(O)cc1)C(N)=O (Undecanoyl-Tyr-His-Tyr-NH2)
58	O=C(CNC(=O)[C@H](Cc1ccc(O)cc1)NC(=O)c1coc(-c2ccccc2)n1)N[C@@H](Cc1ccc(O)cc1)C(=O)O
95	CC(=O)Nc1cc(C(=O)N2CCC[C@H]2C(=O)N[C@@H](C(=O)N[C@@H](CCC(=O)O)C(=O)O)C(C)C)ccc1[N+](=O)[O-]
69	C[C@H](NC(=O)C(Br)C(Br)c1ccc(F)cc1)C(=O)NCC(=O)N[C@@H](Cc1ccc(O)cc1)C(=O)Nc1ccc(F)cc1F (some centres undefined)
101	COC(=O)NNC(=O)[C@H](CCC(=O)O)NC(=O)[C@H](NC(=O)[C@@H]1CCCN1C(=O)c1ccc([N+](=O)[O-])c(NC(C)=O)c1)C(C)C
71	O=C(N[C@@H](Cc1ccc(O)cc1)C(=O)N[C@@H](Cc1ccc(O)cc1)C(=O)N[C@@H](Cc1ccc(O)cc1)C(=O)OCCCl)c1ccc(F)cc1F
73	O=C(CCNC(=O)[C@H](Cc1c[nH]cn1)NC(=O)OCc1ccccc1)N[C@@H](Cc1ccc(O)cc1)C(=O)Nc1nccs1
50	O=C(CCc1ccc(F)cc1)N[C@@H](Cc1ccc(O)cc1)C(=O)NCC(=O)N[C@@H](Cc1ccc(O)cc1)C(=O)OCCCl
46	CN(C(=O)[C@@H](Cc1ccc(O)cc1)NC(=O)OCc1ccccc1)[C@@H](Cc1ccccc1)C(=O)N[C@@H](Cc1ccc(O)cc1)C(=O)O
96	C[C@H](NC(=O)[C@@H](NC(=O)c1ccc(-c2ccccc2)cc1)[C@@H](C)O)C(=O)N[C@@H](CCC(=O)O)C(=O)O
77	CCCCCCCCCCC(=O)N[C@@H](Cc1c[nH]cn1)C(=O)N[C@@H](Cc1c[nH]cn1)C(=O)N[C@@H](CO)C(=O)OC (Undecanoyl-His-His-Ser-OMe)
81	O=C(/C=C/c1ccc(F)cc1)N[C@@H](CO)C(=O)NCC(=O)N[C@@H](CO)C(=O)NC1CCCCC1
104	NC(=O)CC[C@H](NC(=O)[C@H](Cc1ccccc1)NC(=O)[C@H](CO)NC(=O)CCc1ccccc1)C(=O)Nc1ccc(F)cc1F
89	NC(=O)[C@H](Cc1ccc(O)cc1)NC(=O)CNC(=O)[C@H](Cc1c[nH]cn1)NC(=O)OCc1ccccc1 (Cbz-His-Gly-Tyr-NH2)
90	CCCCCCCCCCCOc1ccc(C(=O)N[C@@H](Cc2ccc(O)cc2)C(=O)N[C@@H](Cc2ccc(O)cc2)C(=O)N[C@@H](Cc2ccc(O)cc2)C(=O)NCC(O)CO)cc1 (some centres undefined)
76	C[C@H](NC(=O)/C=C/c1ccc(F)cc1)C(=O)NCC(=O)N[C@@H](Cc1ccc(O)cc1)C(=O)O
53	CCCCCCCCCCC(=O)N[C@@H](Cc1c[nH]cn1)C(=O)N[C@@H](Cc1ccccc1)C(=O)N[C@@H](Cc1ccc(O)cc1)C(=O)NCC(O)CO (some centres undefined)
75	NC(=O)CC[C@H](NC(=O)[C@H](Cc1ccccc1)NC(=O)CNC(=O)CCc1ccccc1)C(=O)NNc1ccccc1
89	NC(=O)[C@H](Cc1ccc(O)cc1)NC(=O)CCNC(=O)[C@H](Cc1c[nH]cn1)NC(=O)OCc1ccccc1
88	COC(=O)COC(=O)[C@H](Cc1ccccc1)N(C)C(=O)[C@H](Cc1ccc(OC)cc1)N(C)C(=O)[C@@H](Cc1ccc(O)cc1)NC(=O)CCc1ccccc1
5	C=CCCCCCCCCCOC(=O)[C@H](CO)NC(=O)CNC(=O)[C@H](Cc1ccccc1)NC(=O)c1coc(-c2ccccc2)n1

inhibition [%]	Compound
93	CCCCCCCCCCCCCCCC(=O)N[C@@H](Cc1ccc(O)cc1)C(=O)N[C@@H](Cc1ccc(O)cc1)C(=O)N[C@@H](Cc1ccc(O)cc1)C(=O)O (Palmitoyl-Tyr-Tyr-Tyr-OH)
93	NC(=O)CC[C@H](NC(=O)[C@H](Cc1ccccc1)NC(=O)CNC(=O)CCc1ccccc1)C(=O)Nc1ccc(F)cc1F
82	CC(C)(C)Oc1ccc(C[C@H](NC(=O)c2coc(-c3ccccc3)n2)C(=O)NCC(=O)N[C@@H](Cc2ccccc2)C(=O)O)cc1
90	COC(=O)[C@H](Cc1ccc(O)cc1)NC(=O)CNC(=O)[C@H](Cc1ccc(O)cc1)NC(=O)CCc1ccc(F)cc1
71	CC(C)[C@H](NC(=O)[C@@H](Cc1ccccc1)NC(=O)c1ccc(-c2ccccc2)cc1)C(=O)N[C@H](C)C(=O)N1CCC[C@H]1C(N)=O
100	C[C@H](NC(=O)[C@@H](NC(=O)c1ccc(-c2ccccc2)cc1)[C@@H](C)O)C(=O)N[C@@H](CCC(N)=O)C(=O)Nc1ccc(F)c(Cl)c1
9	O=C(N[C@@H](Cc1ccccc1)C(=O)N[C@@H](Cc1ccccc1)C(=O)N[C@@H](Cc1ccc(O)cc1)C(=O)O)OCc1ccccc1 (Cbz-Phe-Phe-Tyr-OH)
97	NCCOC(=O)[C@H](Cc1ccc(O)cc1)NC(=O)[C@H](Cc1ccc(O)cc1)NC(=O)[C@H](Cc1ccc(O)cc1)NC(=O)c1ccc(F)cc1F
6	O=C(CNC(=O)c1coc(-c2ccccc2)n1)NCC(=O)N[C@@H](Cc1cn(C(c2ccccc2)(c2ccccc2)c2ccccc2)cn1)C(=O)Nc1ccc(F)cc1F
106	CCCCCCCCCCCOc1ccc(C(=O)N[C@@H](Cc2ccc(O)cc2)C(=O)N[C@@H](Cc2ccc(O)cc2)C(=O)N[C@@H](Cc2ccc(O)cc2)C(=O)O)cc1
105	CC[C@H](C)[C@H](NC(=O)[C@H](Cc1ccccc1)NC(=O)c1cccnc1)C(=O)N[C@@H](CCCNC(=N)N)C(=O)OC (Nicotinoyl-Phe-Ile-Arg-OMe)
79	COC(=O)[C@H](Cc1ccc(O)cc1)NC(=O)[C@H](Cc1ccc(O)cc1)NC(=O)[C@H](Cc1ccc(O)cc1)NC(=O)c1ccc(F)cc1F
84	C=CCCCCCCCCCOC(=O)[C@H](CO)NC(=O)[C@H](Cc1ccccc1)NC(=O)[C@H](CO)NC(=O)CCc1ccccc1
84	O=C(/C=C/c1ccc(F)cc1)N[C@@H](CO)C(=O)N[C@@H](Cc1ccccc1)C(=O)N[C@@H](CO)C(=O)OCCCl
112	O=C(CNC(=O)c1coc(-c2ccccc2)n1)NCC(=O)N[C@@H](Cc1c[nH]cn1)C(=O)Nc1ccc(F)cc1F
79	CC[C@H](C)[C@H](NC(=O)[C@H](Cc1ccccc1)NC(=O)c1cccnc1)C(=O)N[C@@H](CCCNC(=N)N)C(N)=O (Nicotinoyl-Phe-Ile-Arg-NH2)
88	NC(=O)CC[C@H](NC(=O)[C@H](Cc1ccccc1)NC(=O)[C@H](CO)NC(=O)CCc1ccccc1)C(=O)Nc1ccc(F)cc1
102	CON(C)C(=O)[C@H](CCC(=O)O)NC(=O)[C@H](C)NC(=O)[C@@H](NC(=O)c1ccc(-c2ccccc2)cc1)[C@@H](C)O
69	COC(=O)[C@H](Cc1cn(C(c2ccccc2)(c2ccccc2)c2ccccc2)cn1)NC(=O)[C@H](Cc1ccccc1)NC(=O)CNC(=O)c1csc(-c2cccs2)n1
80	NC(=O)CC[C@H](NC(=O)[C@H](Cc1ccccc1)NC(=O)CNC(=O)CCc1ccccc1)C(=O)Nc1ccccc1 (Hydrocinnamoyl-Gly-Phe-Gln-NHPh)
93	COC(=O)[C@H](Cc1ccc(O)cc1)NC(=O)CNC(=O)[C@H](Cc1ccc(O)cc1)NC(=O)c1ccc(F)cc1
71	O=C(CNC(=O)[C@@H]1CCCN1C(=O)/C=C/c1ccccc1)N[C@@H](Cc1ccccc1)C(=O)O

— ChEMBL document CHEMBL1153722, “Design, synthesis, and characterization of peptide-based rab geranylgeranyl transferase inhibitors” (J Med Chem, 2009)
